According to EPA's CvTdb concentration-time database:

Key:
Rat [1] = test: concentration in brain after dosing; details: oral
Rat [2] = test: concentration in plasma after dosing
Rat [3] = test: concentration in liver after dosing; details: oral
Rat [4] = test: concentration in kidney after dosing; details: oral
Rat [5] = test: concentration in plasma after dosing; details: 20 min; dosed: dichloroacetic acid; 10 mg/kg; oral; Male; Harlan Sprague Dawley
Rat [6] = test: concentration in plasma after dosing; details: 22 h; dosed: Primidone; 80 mg/kg; oral; Female; F344
Rat [7] = test: concentration in plasma after dosing; details: 12 h; dosed: Primidone; 130 mg/kg; oral; Male; Harlan Sprague Dawley
Rat [8] = test: concentration in plasma after dosing; details: 5 min; dosed: Wyeth-14643; 2.0 mg/kg; oral; Male; Sprague-Dawley
Rat [9] = test: concentration in plasma after dosing; details: dosed: Wyeth-14643, 2.0 mg/kg, oral, Male, Sprague-Dawley
dog = details: dosed: tetrachloroethylene, 72 ppm, inhalation, duration: 4 hr, male, beagle
Method in brief: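 Sampling and analytical methods are those of each source and frequently went unreported. The concentration-versus-time and amount-versus-time points were compiled from published in vivo toxicokinetic studies and two structured collections. Most were digitised from plot screenshots with WebPlotDigitizer, with others copied from tables, in the reported units.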

Rat [10] = test: concentration in plasma after dosing; details: dosed: Fluorotelomer alcohol 8+2, 24 mg/kg, oral, Male, Harlan Sprague Dawley
Rat [11] = test: concentration in liver after dosing; details: 3 h; dosed: Fluorotelomer alcohol 8+2; 80 mg/kg; oral; Female; Harlan Sprague Dawley
Rat [12] = test: concentration in liver after dosing; details: 0.5 h; dosed: Fluorotelomer alcohol 8+2; 24 mg/kg; oral; Male; Harlan Sprague Dawley

O=C(O)C(F)(F)C(F)(F)C(F)(F)C(F)(F)C(F)(F)C(F)(F)C(F)(F)C(F)(F)C(F)(F)F [Perfluorodecanoic acid]
dosed: Perfluorodecanoic acid, 10 mg/kg
Details | concentration in brain, Rat [1] [ng/g] | concentration in kidney, Rat [4] [ng/g] | concentration in liver, Rat [3] [ng/g]
1 h, Female, Harlan Sprague Dawley | 581 | 18100 | 43800
1 h, Male, Harlan Sprague Dawley | – | 12400 | 56500
24 h, Female, Harlan Sprague Dawley | 2750 | 46800 | 102000
24 h, Male, Harlan Sprague Dawley | 2360 | 24600 | 107000
24 h, Male, Harlan Sprague Dawley - this seems too small | 2580 | 29500 | 125000
864 h, Female, Harlan Sprague Dawley | 926 | 18300 | 45900
864 h, Male, Harlan Sprague Dawley | 1240 | 11100 | 56700
1848 h, Female, Harlan Sprague Dawley | 526 | 5210 | 21200
1848 h, Male, Harlan Sprague Dawley | 602 | 4000 | 32600
3360 h, Female, Harlan Sprague Dawley | – | 2740 | 7920
3360 h, Male, Harlan Sprague Dawley | – | 1530 | 9980

Rat [2], dosed: Perfluorodecanoic acid, 2 mg/kg
Details | concentration in plasma [ng/mL]
0.5 h, oral, Male, Harlan Sprague Dawley | 1650
1 h, iv, Male, F344 | 5650
1 h, oral, Male, Harlan Sprague Dawley | 3170
2 h, oral, Male, Harlan Sprague Dawley | 3960
5 min, iv, Female, Harlan Sprague-Dawley | 7650
5 min, iv, Male, F344 | 7380
6 h, iv, Male, F344 | 5650
12 h, iv, Female, Harlan Sprague-Dawley | 5320
12 h, iv, Male, F344 | 6200
12 h, oral, Male, Harlan Sprague Dawley | 7680
24 h, iv, Male, F344 | 4850
24 h, oral, Male, Harlan Sprague Dawley | 6970
192 h, iv, Female, Harlan Sprague-Dawley | 5740
192 h, iv, Male, F344 | 2770
192 h, oral, Male, Harlan Sprague Dawley | 4850
528 h, iv, Male, F344 | 2240
528 h, oral, Male, Harlan Sprague Dawley | 2640
864 h, iv, Male, F344 | 1230
1200 h, iv, Female, Harlan Sprague-Dawley | 2250
1200 h, iv, Male, F344 | 719
1200 h, oral, Male, Harlan Sprague Dawley | 1700
1848 h, iv, Male, F344 | 437
1848 h, oral, Male, Harlan Sprague Dawley | 907
2520 h, iv, Male, F344 | 124
2520 h, oral, Male, Harlan Sprague Dawley | 687
3360 h, iv, Male, F344 | 277
3360 h, oral, Male, Harlan Sprague Dawley | 498

O=C(O)C(Cl)Cl [dichloroacetic acid]
Details | concentration in plasma [ng/mL]
Rat [5] | 291

Rat [2], dosed: dichloroacetic acid
Details | concentration in plasma [ng/mL]
0.25 h, 10 mg/kg, oral, Male, Harlan Sprague Dawley | 1600
0.25 h, 100 mg/kg, oral, Male, F344 | 24900
0.5 h, 10 mg/kg, oral, Male, Harlan Sprague Dawley | 224
1 h, 40 mg/kg, oral, Female, Harlan Sprague Dawley | 5910
1 h, 60 mg/kg, iv, Female, Harlan Sprague-Dawley | 23200
1.25 h, 40 mg/kg, oral, Female, Harlan Sprague Dawley | 3600
1.25 h, 100 mg/kg, oral, Male, F344 | 23000
1.5 h, 40 mg/kg, oral, Female, Harlan Sprague Dawley | 4500
2 h, 40 mg/kg, oral, Female, Harlan Sprague Dawley | 2200
2 h, 60 mg/kg, iv, Female, Harlan Sprague-Dawley | 1670
2 h, 100 mg/kg, oral, Male, F344 | 44600
2 min, 10 mg/kg, iv, Male, F344 | 23500
2 min, 10 mg/kg, oral, Male, Harlan Sprague Dawley | 222
2 min, 40 mg/kg, oral, Female, Harlan Sprague Dawley | 1530
2 min, 100 mg/kg, oral, Male, F344 | 1590
4 h, 100 mg/kg, oral, Male, F344 | 49600
5 min, 10 mg/kg, iv, Male, F344 | 15300
5 min, 10 mg/kg, oral, Male, Harlan Sprague Dawley | 822
5 min, 40 mg/kg, oral, Female, Harlan Sprague Dawley | 3100
5 min, 100 mg/kg, oral, Male, F344 | 7760
6 h, 100 mg/kg, oral, Male, F344 | 25000
8 h, 100 mg/kg, oral, Male, F344 | 48300
10 min, 10 mg/kg, iv, Male, F344 | 7720
10 min, 10 mg/kg, oral, Male, Harlan Sprague Dawley | 1450
10 min, 40 mg/kg, oral, Female, Harlan Sprague Dawley | 9870
10 min, 100 mg/kg, oral, Male, F344 | 11800
20 min, 10 mg/kg, iv, Male, F344 | 1840
20 min, 10 mg/kg, oral, Male, Harlan Sprague Dawley | 829
20 min, 40 mg/kg, oral, Female, Harlan Sprague Dawley | 5350
20 min, 100 mg/kg, oral, Male, F344 | 5620
40 min, 10 mg/kg, oral, Male, Harlan Sprague Dawley | 184
40 min, 40 mg/kg, oral, Female, Harlan Sprague Dawley | 13900
40 min, 100 mg/kg, oral, Male, F344 | 53800
50 min, 10 mg/kg, oral, Male, Harlan Sprague Dawley | 170

CCC1(c2ccccc2)C(=O)NC(=O)NC1=O [Phenobarbital]
concentration in plasma [ng/mL], Rat [2], dosed: Primidone, oral
Details | 0.25 h | 0.5 h | 1.5 h | 3 h | 6 h | 9 h | 12 h | 18 h | 22 h | 30 h
30 mg/kg, Female, F344 | – | – | 410 | 540 | 1060 | 900 | 1110 | 860 | 930 | –
30 mg/kg, Male, F344 | 300 | 330 | 2030 | 2980 | 3510 | 2720 | 2430 | 1660 | 1060 | –
80 mg/kg, Female, F344 | – | – | 630 | 1100 | 1960 | 2190 | 1980 | 1960 | 1500 | –
80 mg/kg, Female, Harlan Sprague-Dawley | 340 | 930 | – | – | – | – | 5660 | – | – | –
80 mg/kg, Male, F344 | – | – | 3330 | 3620 | 6530 | 7430 | – | 4020 | 2870 | –
130 mg/kg, Female, F344 | – | 960 | 870 | 4500 | 9670 | 3050 | 9030 | – | 2040 | 1920
130 mg/kg, Female, Harlan Sprague-Dawley | – | – | 4090 | – | – | – | – | – | – | –
130 mg/kg, Male, F344 | – | – | 4150 | – | 7700 | 9610 | – | – | 4120 | 2260
130 mg/kg, Male, Harlan Sprague Dawley | – | – | – | 840 | – | – | 2490 | – | – | –

Details | concentration in plasma [ng/mL]
Rat [6] | 1710
Rat [7] | 2490

Cc1cccc(Nc2cc(Cl)nc(SCC(=O)O)n2)c1C
concentration in plasma [ng/mL], Rat [2], Male, Sprague-Dawley
Details | dosed: Wyeth-14643, 1.0 mg/kg | dosed: Wyeth-14643, 2.0 mg/kg | dosed: Wyeth-14643, 5.0 mg/kg
0.25 h, iv | – | 8890 | –
0.25 h, oral | 480 | 941 | 2340
0.5 h, iv | – | 4960 | –
0.5 h, oral | 493 | 1350 | 3240
1 h, iv | – | 2670 | –
1 h, oral | 548 | 1010 | 4080
2 h, iv | – | 682 | –
2 h, oral | 373 | 466 | 1930
2.5 min, iv | – | 28300 | –
3 h, iv | – | 253 | –
3 h, oral | 145 | 972 | –
4 h, iv | – | 218 | –
4 h, oral | – | 273 | 1050
5 h, oral | 357 | 312 | –
5 min, iv | – | 20700 | –
5 min, oral | – | 270 | 520
6 h, oral | – | 118 | 506
7 h, oral | 124 | – | –
8 h, oral | – | 305 | 421
24 h, oral | – | – | 129

Details | concentration in plasma [ng/mL]
Rat [8] | 405

Rat [9]
Details | concentration in plasma [ng/mL]
0.25 h | 889
4 h | 160

O=C(O)C(Cl)(Cl)Cl [trichloroacetic acid]
dog
Details | amount in urine after dosing [mg]
22 h | 4.04
46 h | 1.08
70 h | 1.11

OCCC(F)(F)C(F)(F)C(F)(F)C(F)(F)C(F)(F)C(F)(F)C(F)(F)C(F)(F)F [Fluorotelomer alcohol 8+2]
Rat [10]
Details | concentration in plasma [ng/mL]
5 min | 6.79
9 h | 23.5

Details | concentration in brain, Rat [1] [ng/g] | concentration in kidney, Rat [4] [ng/g] | concentration in liver, Rat [3] [ng/g]
0.5 h, dosed: Fluorotelomer alcohol 8+2, 24 mg/kg, Male, Harlan Sprague Dawley | 4540 | 3380 | 17700
0.5 h, dosed: Fluorotelomer alcohol 8+2, 24 mg/kg, Male, Harlan Sprague Dawley - this seems too small | 978 | 1060 | 2190
0.5 h, dosed: Fluorotelomer alcohol 8+2, 80 mg/kg, Female, Harlan Sprague Dawley | 5440 | 2910 | 11600
1 h, dosed: Fluorotelomer alcohol 8+2, 24 mg/kg, Male, Harlan Sprague Dawley | 2450 | 1560 | 3900
1 h, dosed: Fluorotelomer alcohol 8+2, 80 mg/kg, Female, Harlan Sprague Dawley | 9090 | 6420 | 12500
3 h, dosed: Fluorotelomer alcohol 8+2, 24 mg/kg, Male, Harlan Sprague Dawley | 2300 | 1070 | 2230
3 h, dosed: Fluorotelomer alcohol 8+2, 80 mg/kg, Female, Harlan Sprague Dawley | 8400 | 3900 | 9320
6 h, dosed: Fluorotelomer alcohol 8+2, 24 mg/kg, Male, Harlan Sprague Dawley | 663 | 460 | 2050
6 h, dosed: Fluorotelomer alcohol 8+2, 80 mg/kg, Female, Harlan Sprague Dawley | 2060 | 1450 | 3970
12 h, dosed: Fluorotelomer alcohol 8+2, 24 mg/kg, Male, Harlan Sprague Dawley | 95.5 | 185 | 604
12 h, dosed: Fluorotelomer alcohol 8+2, 80 mg/kg, Female, Harlan Sprague Dawley | 679 | 373 | 1610

concentration in plasma [ng/mL], Rat [2]
Details | 0.25 h | 0.5 h | 0.75 h | 1 h | 3 h | 5 min | 6 h | 9 h | 12 h | 24 h
dosed: Fluorotelomer alcohol 8+2, 12 mg/kg, iv, Male, F344 | 1590 | 1260 | 422 | 625 | 118 | 3550 | 48.7 | 23.8 | 5.59 | 4.63
dosed: Fluorotelomer alcohol 8+2, 12 mg/kg, oral, Male, Harlan Sprague Dawley | 82.2 | 215 | 348 | 264 | 84.4 | 2.61 | 37.1 | 11.6 | 4.01 | 1.18
dosed: Fluorotelomer alcohol 8+2, 24 mg/kg, oral, Male, Harlan Sprague Dawley | 110 | – | – | – | – | 6.33 | – | 40.2 | – | 2.62
dosed: Fluorotelomer alcohol 8+2, 40 mg/kg, iv, Female, Harlan Sprague-Dawley | – | 8470 | 2350 | 2720 | – | – | – | 76.6 | 34.6 | 23.2
dosed: Fluorotelomer alcohol 8+2, 40 mg/kg, iv, Male, F344 | 13000 | 5070 | – | – | 378 | – | 254 | 47 | – | –

Details | concentration in liver [ng/g]
Rat [11] | 13000
Rat [12] | 7210
